The target of assay [1] is T1, Serine/threonine-protein kinase TAO3 (Homo sapiens) (UniProt Q9H2K8).
T1 sequence (whole entry): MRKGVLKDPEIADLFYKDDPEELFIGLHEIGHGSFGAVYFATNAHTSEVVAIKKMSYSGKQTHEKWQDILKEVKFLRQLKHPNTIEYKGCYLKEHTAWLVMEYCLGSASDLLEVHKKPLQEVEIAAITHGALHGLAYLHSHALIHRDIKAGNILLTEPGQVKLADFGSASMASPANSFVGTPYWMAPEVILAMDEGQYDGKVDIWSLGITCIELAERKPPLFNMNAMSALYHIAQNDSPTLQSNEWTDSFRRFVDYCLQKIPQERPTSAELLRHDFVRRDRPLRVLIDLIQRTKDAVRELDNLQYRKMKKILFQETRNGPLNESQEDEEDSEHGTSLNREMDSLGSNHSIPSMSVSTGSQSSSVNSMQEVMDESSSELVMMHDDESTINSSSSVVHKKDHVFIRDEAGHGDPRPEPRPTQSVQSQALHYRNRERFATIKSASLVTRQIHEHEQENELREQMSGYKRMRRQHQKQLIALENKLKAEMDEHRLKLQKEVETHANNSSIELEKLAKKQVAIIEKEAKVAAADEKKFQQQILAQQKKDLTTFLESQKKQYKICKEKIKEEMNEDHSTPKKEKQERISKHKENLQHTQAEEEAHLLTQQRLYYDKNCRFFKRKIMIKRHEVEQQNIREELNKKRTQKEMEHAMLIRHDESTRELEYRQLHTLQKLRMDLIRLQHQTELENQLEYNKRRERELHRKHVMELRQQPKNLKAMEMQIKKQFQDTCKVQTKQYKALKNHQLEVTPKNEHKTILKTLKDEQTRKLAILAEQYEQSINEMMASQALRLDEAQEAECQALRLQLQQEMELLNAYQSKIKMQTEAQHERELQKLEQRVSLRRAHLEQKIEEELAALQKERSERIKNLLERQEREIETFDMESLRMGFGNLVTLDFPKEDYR
Put plainly: Inhibition of TAOK3 at 1 uM.

Assay [2] deals with ALK tyrosine kinase receptor (Homo sapiens, UniProt Q9UM73). In words: Inhibition of ALK at 1 uM.
The target in assay [3] is Fibroblast growth factor receptor 3 (Homo sapiens) (UniProt P22607). Put plainly: Inhibition of FGFR3 at 1 uM. In outline: (§1)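 Single-concentration screen on the Ambit KINOMEscan platform, run against a panel of 250–400 kinases. Per-kinase inhibition was also summarized as S(90), the fraction of kinases inhibited by more than 90%.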
For assay [4], the target named is T2, Myosin light chain kinase family member 4 (Homo sapiens) (UniProt Q86YV6).
T2 sequence (whole entry): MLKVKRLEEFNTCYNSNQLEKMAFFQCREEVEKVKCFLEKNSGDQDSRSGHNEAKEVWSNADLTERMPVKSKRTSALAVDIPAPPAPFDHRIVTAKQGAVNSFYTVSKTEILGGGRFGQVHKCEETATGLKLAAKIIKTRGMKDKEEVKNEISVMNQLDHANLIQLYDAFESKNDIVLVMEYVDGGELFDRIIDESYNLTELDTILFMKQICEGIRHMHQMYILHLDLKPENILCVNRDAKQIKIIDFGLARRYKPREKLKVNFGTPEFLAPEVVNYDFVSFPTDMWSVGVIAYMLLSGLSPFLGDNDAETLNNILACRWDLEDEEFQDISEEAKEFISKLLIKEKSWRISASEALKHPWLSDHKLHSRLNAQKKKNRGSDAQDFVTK
Put plainly: Inhibition of SgK085 at 1 uM.

In assay [5] the target is Epidermal growth factor receptor (Homo sapiens) (UniProt P04626+P00533+Q15303+P21860). In words: Inhibition of EGFR E746-A750del mutant at 1 uM. Type of assay: protein assay. The essentials:
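Single-concentration screen using Ambit Bioscience KINOMEscan technology across a panel of 250–400 kinases. Per-kinase inhibition from this screen was summarized as S(90), the fraction of kinases inhibited by more than 90%.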

In assay [6] the target is Tyrosine-protein kinase Lyn (Homo sapiens) (UniProt P07948). Put plainly: Inhibition of LYN at 1 uM. In outline:
as §1

Assay [7] deals with T3, Mitogen-activated protein kinase 13 (Homo sapiens) (UniProt O15264).
T3 sequence (whole entry): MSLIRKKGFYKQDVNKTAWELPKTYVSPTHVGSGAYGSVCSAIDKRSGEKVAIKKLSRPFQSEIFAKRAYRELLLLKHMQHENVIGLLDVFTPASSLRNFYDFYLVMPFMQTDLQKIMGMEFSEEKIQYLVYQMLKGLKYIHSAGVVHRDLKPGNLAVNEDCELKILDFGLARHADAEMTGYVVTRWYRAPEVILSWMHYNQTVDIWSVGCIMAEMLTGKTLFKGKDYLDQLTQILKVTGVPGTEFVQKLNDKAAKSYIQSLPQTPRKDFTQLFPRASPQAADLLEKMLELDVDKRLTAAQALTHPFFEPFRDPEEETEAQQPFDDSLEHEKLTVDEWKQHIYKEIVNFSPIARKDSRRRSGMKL
Put plainly: Inhibition of p38-delta at 1 uM.

In assay [8] the target is Glycogen synthase kinase-3 alpha (Homo sapiens) (UniProt P49840). In words: Inhibition of GSK3A at 1 uM. The essentials: as §1
The target of assay [9] is T4, Serine/threonine-protein kinase TNNI3K (Homo sapiens) (UniProt Q59H18).
T4 sequence (whole entry): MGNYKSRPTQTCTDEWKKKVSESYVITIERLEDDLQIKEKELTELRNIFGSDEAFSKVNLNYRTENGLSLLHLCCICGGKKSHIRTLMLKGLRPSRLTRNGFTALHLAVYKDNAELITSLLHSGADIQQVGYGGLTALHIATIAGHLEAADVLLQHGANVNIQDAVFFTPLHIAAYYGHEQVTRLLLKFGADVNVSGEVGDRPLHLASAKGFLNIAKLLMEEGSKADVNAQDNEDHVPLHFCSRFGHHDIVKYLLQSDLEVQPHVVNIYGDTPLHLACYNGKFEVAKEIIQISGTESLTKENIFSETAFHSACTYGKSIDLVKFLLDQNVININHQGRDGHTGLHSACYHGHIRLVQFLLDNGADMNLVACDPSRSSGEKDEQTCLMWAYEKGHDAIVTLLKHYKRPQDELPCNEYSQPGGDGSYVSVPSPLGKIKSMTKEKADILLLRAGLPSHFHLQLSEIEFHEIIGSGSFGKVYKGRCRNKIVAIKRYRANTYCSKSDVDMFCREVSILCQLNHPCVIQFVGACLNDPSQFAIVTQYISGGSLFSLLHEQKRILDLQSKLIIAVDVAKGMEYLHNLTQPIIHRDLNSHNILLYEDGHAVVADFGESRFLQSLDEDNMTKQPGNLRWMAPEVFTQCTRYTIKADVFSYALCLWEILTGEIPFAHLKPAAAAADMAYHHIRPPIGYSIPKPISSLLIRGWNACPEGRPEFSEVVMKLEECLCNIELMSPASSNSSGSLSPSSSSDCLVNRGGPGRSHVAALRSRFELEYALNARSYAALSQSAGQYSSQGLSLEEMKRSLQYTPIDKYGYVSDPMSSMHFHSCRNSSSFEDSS
In words: Inhibition of TNNI3K at 1 uM.

The structures appear in SMILES notation.

Tyrosine-protein kinase Lyn (Homo sapiens), sequence (P07948 2-512 limits assumed): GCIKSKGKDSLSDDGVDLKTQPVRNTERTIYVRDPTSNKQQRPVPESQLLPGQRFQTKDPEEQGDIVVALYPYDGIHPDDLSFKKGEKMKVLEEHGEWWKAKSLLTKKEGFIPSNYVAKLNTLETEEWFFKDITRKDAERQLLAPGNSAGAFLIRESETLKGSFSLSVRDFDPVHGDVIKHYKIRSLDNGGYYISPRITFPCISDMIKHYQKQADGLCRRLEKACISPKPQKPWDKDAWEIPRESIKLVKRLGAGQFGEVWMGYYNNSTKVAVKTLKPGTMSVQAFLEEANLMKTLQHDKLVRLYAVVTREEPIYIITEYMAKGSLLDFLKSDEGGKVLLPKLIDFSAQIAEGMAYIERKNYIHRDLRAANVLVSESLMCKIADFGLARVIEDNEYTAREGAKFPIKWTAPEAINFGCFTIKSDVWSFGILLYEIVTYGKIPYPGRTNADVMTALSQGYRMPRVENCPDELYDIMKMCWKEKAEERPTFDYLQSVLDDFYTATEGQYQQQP
ALK tyrosine kinase receptor, sequence (Q9UM73 19-1620 limits assumed): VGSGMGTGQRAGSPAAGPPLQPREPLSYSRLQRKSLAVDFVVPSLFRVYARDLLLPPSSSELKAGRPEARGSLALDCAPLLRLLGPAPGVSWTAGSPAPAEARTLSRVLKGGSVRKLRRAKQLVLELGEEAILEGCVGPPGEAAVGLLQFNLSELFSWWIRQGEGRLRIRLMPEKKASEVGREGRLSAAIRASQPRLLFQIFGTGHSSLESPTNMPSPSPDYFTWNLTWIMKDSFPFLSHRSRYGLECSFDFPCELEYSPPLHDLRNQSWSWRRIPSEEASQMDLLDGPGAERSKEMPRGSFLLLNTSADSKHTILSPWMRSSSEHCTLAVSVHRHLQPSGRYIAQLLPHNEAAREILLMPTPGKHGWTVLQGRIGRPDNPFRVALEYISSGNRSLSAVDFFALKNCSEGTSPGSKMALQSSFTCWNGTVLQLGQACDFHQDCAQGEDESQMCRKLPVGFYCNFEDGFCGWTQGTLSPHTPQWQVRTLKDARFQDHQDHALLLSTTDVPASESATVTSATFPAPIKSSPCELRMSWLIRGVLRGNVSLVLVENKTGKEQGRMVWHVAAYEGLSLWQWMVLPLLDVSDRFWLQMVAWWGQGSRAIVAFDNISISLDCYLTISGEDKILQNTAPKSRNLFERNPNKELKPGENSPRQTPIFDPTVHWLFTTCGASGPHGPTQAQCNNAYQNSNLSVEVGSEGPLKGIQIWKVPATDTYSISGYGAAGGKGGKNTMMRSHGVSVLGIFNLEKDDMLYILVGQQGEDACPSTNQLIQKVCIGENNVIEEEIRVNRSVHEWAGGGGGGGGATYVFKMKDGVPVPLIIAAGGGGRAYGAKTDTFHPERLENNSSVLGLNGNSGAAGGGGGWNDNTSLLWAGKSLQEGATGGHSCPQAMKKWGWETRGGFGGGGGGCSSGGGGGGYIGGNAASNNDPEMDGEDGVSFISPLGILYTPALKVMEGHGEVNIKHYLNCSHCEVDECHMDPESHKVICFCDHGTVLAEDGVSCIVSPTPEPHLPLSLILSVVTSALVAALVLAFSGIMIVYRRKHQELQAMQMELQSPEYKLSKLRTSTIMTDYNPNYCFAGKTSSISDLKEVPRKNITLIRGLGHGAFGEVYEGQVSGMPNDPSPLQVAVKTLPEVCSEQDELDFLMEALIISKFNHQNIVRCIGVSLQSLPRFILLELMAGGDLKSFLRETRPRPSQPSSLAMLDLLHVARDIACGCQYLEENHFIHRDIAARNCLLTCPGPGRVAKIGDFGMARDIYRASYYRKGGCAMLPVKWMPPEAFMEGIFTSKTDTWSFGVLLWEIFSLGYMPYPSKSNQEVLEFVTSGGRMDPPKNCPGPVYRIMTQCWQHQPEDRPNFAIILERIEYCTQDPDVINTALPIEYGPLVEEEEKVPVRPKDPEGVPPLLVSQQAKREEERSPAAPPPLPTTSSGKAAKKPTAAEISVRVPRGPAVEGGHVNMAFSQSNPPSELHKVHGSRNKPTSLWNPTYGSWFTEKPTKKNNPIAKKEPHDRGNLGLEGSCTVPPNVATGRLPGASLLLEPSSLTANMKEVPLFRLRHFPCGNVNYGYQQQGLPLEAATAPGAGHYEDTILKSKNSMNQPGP
Glycogen synthase kinase-3 alpha (Homo sapiens), sequence (P49840 2-483 limits assumed): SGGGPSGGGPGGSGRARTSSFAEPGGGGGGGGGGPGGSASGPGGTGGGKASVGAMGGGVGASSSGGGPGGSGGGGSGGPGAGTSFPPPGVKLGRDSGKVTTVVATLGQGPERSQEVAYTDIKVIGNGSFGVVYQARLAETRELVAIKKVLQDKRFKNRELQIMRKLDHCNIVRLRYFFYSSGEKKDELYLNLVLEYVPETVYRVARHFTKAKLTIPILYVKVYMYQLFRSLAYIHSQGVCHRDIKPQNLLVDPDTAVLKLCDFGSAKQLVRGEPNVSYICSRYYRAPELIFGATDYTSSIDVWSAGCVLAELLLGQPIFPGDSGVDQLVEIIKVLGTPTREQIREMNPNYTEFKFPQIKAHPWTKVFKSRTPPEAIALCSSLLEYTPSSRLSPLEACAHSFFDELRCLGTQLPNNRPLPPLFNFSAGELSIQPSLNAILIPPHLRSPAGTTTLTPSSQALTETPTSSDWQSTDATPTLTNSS
Fibroblast growth factor receptor 3 (Homo sapiens), sequence (P22607 23-806 limits assumed): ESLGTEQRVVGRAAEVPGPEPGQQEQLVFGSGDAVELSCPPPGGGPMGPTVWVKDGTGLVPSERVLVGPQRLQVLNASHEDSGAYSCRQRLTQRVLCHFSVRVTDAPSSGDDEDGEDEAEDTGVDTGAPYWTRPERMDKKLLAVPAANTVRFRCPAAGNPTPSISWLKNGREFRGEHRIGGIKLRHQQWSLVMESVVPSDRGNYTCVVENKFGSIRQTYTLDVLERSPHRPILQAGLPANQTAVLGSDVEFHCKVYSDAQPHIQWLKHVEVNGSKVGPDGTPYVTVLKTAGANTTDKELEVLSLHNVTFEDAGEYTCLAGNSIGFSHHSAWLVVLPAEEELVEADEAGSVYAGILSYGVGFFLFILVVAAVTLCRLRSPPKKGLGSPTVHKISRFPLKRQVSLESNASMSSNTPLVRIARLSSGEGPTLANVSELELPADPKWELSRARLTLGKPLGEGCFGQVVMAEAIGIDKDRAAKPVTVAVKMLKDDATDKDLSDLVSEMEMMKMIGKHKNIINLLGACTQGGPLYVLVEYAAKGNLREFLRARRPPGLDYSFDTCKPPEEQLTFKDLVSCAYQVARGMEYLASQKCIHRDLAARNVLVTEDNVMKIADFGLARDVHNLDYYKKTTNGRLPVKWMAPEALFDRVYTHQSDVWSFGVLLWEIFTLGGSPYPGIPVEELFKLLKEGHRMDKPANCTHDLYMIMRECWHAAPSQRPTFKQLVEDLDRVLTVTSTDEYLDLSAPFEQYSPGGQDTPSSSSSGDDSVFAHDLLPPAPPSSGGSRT

For `FC(F)(F)c1ccc(Cl)cc1CN1CCNc2ncc(-c3ccnc(N4CCNCC4)c3)cc21`, the inhibition is less than 50% in [1]; 99% in assay [2]; less than 50% in [3]; less than 50% in assay [4]; less than 50% in [5]; less than 50% in assay [6]. The inhibition in assay [7], in assay [8] and in [9] was less than 50% throughout.

Turning to `CN1CCN(c2ccc(-c3cnc4c(c3)N(Cc3cc(Cl)ccc3Cl)CCN4)cn2)CC1`, the inhibition in assay [1] is less than 50%; in assay [2], 98%; in assay [3], less than 50%; in assay [4], less than 50%; in assay [5] it was less than 50%; in assay [6], less than 50%. For the same molecule, the inhibition in assay [7], in assay [8] and in assay [9] was less than 50% each time.

As for `COC1CCN(C(=O)c2ccc(-c3cnc4c(c3)N(Cc3cc(Cl)ccc3C(F)(F)F)CCN4)cc2)CC1`, the inhibition in [2] was 85.6%; in assay [3], less than 50%; in [5], less than 50%; in assay [6], less than 50%; in assay [8] it was less than 50%; in [9], less than 50%.

Take `O=C(c1ccc(-c2cnc3c(c2)N(Cc2cc(Cl)ccc2C(F)(F)F)CCN3)cc1)N1CCCCC1`: the inhibition in assay [2], in assay [3], in [5], in assay [6], in assay [8] and in [9] was less than 50% each time.

For the molecule `O=C(O)c1ccc(-c2cnc3c(c2)N(Cc2cc(Cl)ccc2C(F)(F)F)CCN3)cc1`, the inhibition in assay [2], in assay [3], in assay [5], in assay [6], in assay [8] and in assay [9] was less than 50% throughout.

As to `CN1CCN(c2ccc(-c3cnc4c(c3)N(Cc3cc(F)ccc3F)CCN4)cn2)CC1`, the inhibition in [1] is less than 50%; in [2] it was 96.7%; in assay [3], less than 50%; in assay [4], less than 50%; in assay [5] it was less than 50%; in assay [6], less than 50%. The inhibition in [7], in [8] and in assay [9] was less than 50% throughout.

For the molecule `O=C(c1ccc(-c2cnc3c(c2)N(Cc2cc(Cl)ccc2C(F)(F)F)CCN3)cc1)N1CCC(N2CCCC2)CC1`, the inhibition in assay [2] was 83.4%; in [3] it was less than 50%; in assay [5], less than 50%; in [6], less than 50%; in assay [8], less than 50%; in assay [9] it was less than 50%.

`CN1CCN(c2ccc(-c3cnc4c(c3)N(Cc3c(F)ccc(F)c3Cl)CCN4)cn2)CC1`: the inhibition in [1] is less than 50%; in assay [2] it was 97%; in assay [3], less than 50%; in [4], less than 50%; in assay [5], less than 50%; in assay [6], less than 50%. Moreover, the inhibition in assay [7], in assay [8] and in assay [9] was less than 50% throughout.

For `CC(=O)N1CCN(c2cc(-c3cnc4c(c3)N(Cc3cc(Cl)ccc3C(F)(F)F)CCN4)ccn2)CC1`, the inhibition was less than 50% in [1]; 98% in assay [2]; less than 50% in assay [3]; less than 50% in assay [4]; less than 50% in assay [5]; less than 50% in assay [6]. Also, the inhibition in assay [7], in assay [8] and in assay [9] was less than 50% each time.

Consider `CN1CCN(c2ccc(-c3cnc4c(c3)N(Cc3cc(Cl)ccc3C(F)(F)F)CCN4)cn2)CC1`, for which the inhibition was less than 50% in [1]; 98% in assay [2]; less than 50% in assay [3]; less than 50% in assay [4]; less than 50% in [5]; less than 50% in assay [6]. Also, the inhibition in assay [7], in assay [8] and in [9] was less than 50% in each case.

By inhibition is commonly meant the share of the control response that was lost under treatment. High values mean a strong effect, low ones a weak effect.

The values above are taken from ChEMBL document CHEMBL1165965, “Synthesis and structure-activity relationships of 1,2,3,4-tetrahydropyrido[2,3-b]pyrazines as potent and selective inhibitors of the anaplastic lymphoma kinase” (Bioorg Med Chem, 2010).
